Key:
[1] = Cytotoxicity against human 2209-23 cells assessed as cell viability by WST-1 assay; assay type: cell-based
Procedure, shortened: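 Viability of the same 2209-23 replicon cells was measured by the WST-1 assay. Values are reported as CC50.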

[2] = system: Hepatitis C virus; test: Antiviral activity against HCV 1b infected in human 2209-23 cells by replicon assay; assay type: functional, organism-based, Hepacivirus hominis
[3] = Antiproliferative activity against human 2209-23 cells assessed as [3H]thymidine incorporation by scintillation proximity assay; assay type: cell-based
Procedure, shortened: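 Proliferation of the GT-1b stable replicon line 2209-23 was measured as tritiated thymidine incorporation into cellular DNA by scintillation proximity assay. Values are reported as IC50.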

[4] = Inhibition of HCV NS5B polymerase-mediated RNA synthesis; parameters: species or system Hepacivirus hominis

SMILES | CC50 [1] [µM] | EC50 [2] [µM] | IC50 [3] [µM] | EC50 [4] [µM]
[N-]=[N+]=N[C@]1(CO)O[C@@H](n2ccc(N)nc2=O)[C@H](F)[C@@H]1O | > 100 | 4.02 | > 100 | –
[N-]=[N+]=N[C@]1(CO)O[C@@H](n2ccc(N)nc2=O)[C@H](O)[C@@H]1F | > 100 | > 100 | – | –
[N-]=[N+]=N[C@]1(CO)O[C@@H](n2ccc(N)nc2=O)[C@@H](O)[C@@H]1O | > 1000 | 0.171 | > 100 | –
Nc1ccn([C@@H]2O[C@H](CO)[C@@H](O)[C@@H]2F)c(=O)n1 | > 100 | 0.114 | 0.174 | –
[N-]=[N+]=N[C@]1(CO)O[C@@H](n2ccc(N)nc2=O)[C@H](O)[C@@H]1O [4'-AZIDOCYTIDINE] | > 2000 | 1.28 | > 100 | 1.28
[N-]=[N+]=N[C@]1(CO)O[C@@H](n2ccc(N)nc2=O)[C@H](O)[C@H]1F | > 100 | > 100 | – | –
[N-]=[N+]=N[C@]1(CO)O[C@@H](n2ccc(N)nc2=O)[C@@H](F)[C@@H]1O [RO-0622] | > 100 | 0.024 | > 100 | –
[N-]=[N+]=N[C@]1(CO)O[C@@H](n2ccc(N)nc2=O)C(F)(F)[C@@H]1O | > 100 | 0.066 | – | –
